Key:
[1] = molecular target: T1, G-protein coupled receptor homolog US28 (Human cytomegalovirus (strain AD169) (HHV-5) (Human herpesvirus 5), UniProt P69332); assay: Inhibitory concentration against chemokine receptor US28 expressed in COS-7 cells using [125I]-CCL5; type: cell-based, Human betaherpesvirus 5
T1 sequence (P69332 whole entry): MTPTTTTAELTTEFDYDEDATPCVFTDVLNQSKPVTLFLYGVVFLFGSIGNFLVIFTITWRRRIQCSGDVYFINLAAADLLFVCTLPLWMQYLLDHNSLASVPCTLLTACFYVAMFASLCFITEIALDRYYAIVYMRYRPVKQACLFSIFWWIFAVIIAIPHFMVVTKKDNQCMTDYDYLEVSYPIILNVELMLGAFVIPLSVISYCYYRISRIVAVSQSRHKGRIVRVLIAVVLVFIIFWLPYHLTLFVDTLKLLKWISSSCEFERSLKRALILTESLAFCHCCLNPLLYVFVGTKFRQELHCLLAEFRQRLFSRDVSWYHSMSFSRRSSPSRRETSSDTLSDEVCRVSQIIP
How it was run: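 Whole US28-transfected COS-7 cells, 48 h post-transfection, incubated 3 h at 4 °C with 0.3 nM [125I]CCL5 in 50 mM Hepes pH 7.4, 1 mM CaCl2, 5 mM MgCl2, 0.5% BSA ± varying compound concentrations. Four washes at 4 °C with buffer plus 0.5 M NaCl; nonspecific binding with 0.1 μM unlabeled CCL5. IC50 as mean, interval from ≥3 experiments unless noted.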

[2] = molecular target: T1, G-protein coupled receptor homolog US28; assay: Effective concentration against US28-mediated inositol phosphate production in COS-7 cells; type: functional, cell-based
How it was run: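 COS-7 cells transiently transfected (DEAE-dextran, 2 μg DNA per million cells, pcDEF3-US28); 24 h post-transfection labeled overnight with 2 μCi/ml myo-[2-3H]inositol in inositol-free medium. After 10 min wash, 2 h incubation in DMEM with 25 mM HEPES pH 7.4 and 20 mM LiCl ± varying compound concentrations; stopped with cold 10 mM formic acid, [3H]inositol phosphates isolated by anion exchange, scintillation counted. EC50 as mean, interval from ≥3 experiments.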

| Structure (SMILES) | IC50 [1] | EC50 [2] |
| --- | --- | --- |
| OC1(c2ccc(Cl)cc2)CCN(CCCCc2ccccc2)CC1 | 14.8 µM | – |
| COc1ccc(C2(O)CCN(CCCC(C#N)(c3ccccc3)c3ccccc3)CC2)cc1 | 72.4 µM | 28.8 µM |
| N#CC(CCCN1CCC(O)(c2ccccc2)CC1)(c1ccccc1)c1ccccc1 | 35.5 µM | 28.2 µM |
| N#CC(CCCN1CCN(c2ccc(Cl)cc2)CC1)(c1ccccc1)c1ccccc1 | > 100 µM | > 100 µM |
| OC1(c2ccc(Cl)cc2)CCN(CCCOc2ccccc2)CC1 | 61.7 µM | – |
| Cc1ccc(C2(O)CCN(CCCC(C#N)(c3ccccc3)c3ccccc3)CC2)cc1 | 60.3 µM | – |
| N#CC(CCCN1CCC(O)(c2ccc(Br)cc2)CC1)(c1ccccc1)c1ccccc1 | 19.5 µM | – |
| N#CC(CCCN1CCC(O)CC1)(c1ccccc1)c1ccccc1 | > 100 µM | > 100 µM |
| COc1ccc(C(CCCN2CCC(O)(c3ccc(Cl)cc3)CC2)c2ccccc2)cc1 (configuration not stated) | 15.5 µM | – |
| CCOC(=O)C1CCN(CCCC(C#N)(c2ccccc2)c2ccccc2)CC1 | 34.7 µM | > 100 µM |
| N#CC(CCCN1CCC(O)(c2ccc(Cl)c(Cl)c2)CC1)(c1ccccc1)c1ccccc1 | 38 µM | – |
| OC1(c2ccc(Cl)cc2)CCN(CCCC(c2ccccc2)c2ccc(Cl)c(Cl)c2)CC1 (configuration not stated) | 15.8 µM | – |
| N#CC(CCCN1CCC(C(=O)O)CC1)(c1ccccc1)c1ccccc1 | > 100 µM | > 100 µM |
| N#CC1(c2ccccc2)CCN(CCCC(C#N)(c2ccccc2)c2ccccc2)CC1 | > 100 µM | > 100 µM |
| N#CC(CCCN1CCC(c2ccc(Cl)cc2)CC1)(c1ccccc1)c1ccccc1 | – | 13.8 µM |
| Cc1ccccc1C(CCCN1CCC(O)(c2ccc(Cl)cc2)CC1)c1ccccc1 (configuration not stated) | 5.5 µM | 9.8 µM |
| OC1(c2ccc(Cl)cc2)CCN(CCCC(c2ccccc2)c2ccc(Cl)cc2)CC1 (configuration not stated) | 17 µM | – |

| Structure (SMILES) | IC50 [1] | EC50 [2] |
| --- | --- | --- |
| N#CC(CCCN1CCC(O)(Cc2ccccc2)CC1)(c1ccccc1)c1ccccc1 | 63.1 µM | – |
| OC1(c2ccc(Cl)cc2)CCN(CCCC(c2ccccc2)c2ccccc2)CC1 | 6.5 µM | 4.2 µM |
| N#CC(CCCN1CCC(C(N)=O)CC1)(c1ccccc1)c1ccccc1 | > 100 µM | > 100 µM |
| OC1(c2ccc(Cl)cc2)CCN(CCCC(c2ccc(Cl)cc2)c2ccc(-c3ccccc3)cc2)CC1 (configuration not stated) | > 100 µM | > 100 µM |
| N#CC(CCCN1CCC(=C(c2ccccc2)c2ccccc2)CC1)(c1ccccc1)c1ccccc1 | > 100 µM | > 100 µM |
| O=C(CCCN1CCC(O)(c2ccc(Cl)cc2)CC1)c1ccccc1 | > 100 µM | – |
| C[N+]1(CCCC(C#N)(c2ccccc2)c2ccccc2)CCC(O)(c2ccc(Cl)cc2)CC1 (configuration not stated) | > 100 µM | > 100 µM |
| Cc1ccc(C(CCCN2CCC(O)(c3ccc(Cl)cc3)CC2)c2ccccc2)cc1 (configuration not stated) | 30.9 µM | 11.5 µM |
| N#CC(CCCN1CC=C(c2ccc(Cl)cc2)CC1)(c1ccccc1)c1ccccc1 | > 100 µM | > 100 µM |
| N#CC(CCCN1CCC(O)(c2ccc(Cl)c(C(F)(F)F)c2)CC1)(c1ccccc1)c1ccccc1 | 45.7 µM | – |
| OC(CCCN1CCC(O)(c2ccc(Cl)cc2)CC1)c1ccccc1 (configuration not stated) | > 100 µM | > 100 µM |
| CC1(O)CCN(CCCC(C#N)(c2ccccc2)c2ccccc2)CC1 | > 100 µM | > 100 µM |
| OC1(c2ccc(Cl)cc2)CCN(CCCC(c2ccc(Cl)cc2)c2ccc(Cl)cc2)CC1 | 17.4 µM | – |
| Cc1cccc(C(CCCN2CCC(O)(c3ccc(Cl)cc3)CC2)c2ccccc2)c1 (configuration not stated) | 11.5 µM | – |
| CCCCC1(O)CCN(CCCC(C#N)(c2ccccc2)c2ccccc2)CC1 | > 100 µM | > 100 µM |
| N#CC(CCCN1CCC(O)(c2ccc(Cl)cc2)CC1)(c1ccccc1)c1ccccc1 [BERLEX COMPOUND] | 9.3 µM | 3.2 µM |
